Assay results taken from ChEMBL document CHEMBL5620421, “2,6-Disubstituted 7-(naphthalen-2-ylmethyl)-7H-purines as a new class of potent antitubercular agents inhibiting DprE1” (Eur J Med Chem, 2023).
pIC50: −log10 of the molar value. In brackets after ≈: the same amount, converted by molar mass. Activity calls are given as the source filed them. The rule behind the calls is not given here.

Assays:
[1] = Selectivity index, ratio of IC50 for cytotoxicity against human HepG2 cells by MTT assay to MIC99 for antitubercular activity against Mycobacterium tuberculosis CNCTC My 331/88 (H37Rv) assessed as inhibition of bacterial growth measured after 14 days of incubation; format: functional; settings: time 14 day
In short: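 HepG2 cells, 15 × 10³/well, were attached overnight and exposed 24 h to serial dilutions (DMSO ≤1%). Read by MTT at 0.5 mg/mL for 1 h and 570 nm. IC50 from 4-parameter regression, three independent experiments in triplicate. SI is HepG2 IC50 divided by H37Rv MIC99.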

[2] = test system: Mycobacterium tuberculosis; assay: Antitubercular activity against Mycobacterium tuberculosis CNCTC My 331/88 (H37Rv) assessed as inhibition of bacterial growth measured after 14 days of incubation by Sulas semisynthetic medium based assay; format: functional; settings: 336 h, time 14 day
In short: (§1)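 Micromethod MIC in Sula's semisynthetic medium. MIC is the lowest concentration inhibiting >99% of the mycobacterial population. Isoniazid was the standard drug.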

H9c2 = assay: Cytotoxicity against rat H9c2 cells assessed as cell viability at 50 uM incubated for 72 hrs by MTT spectrophotometric analysis relative to control; format: functional; settings: read-out: Activity
In short: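 HepG2 or rat H9c2 cells in DMEM with FBS, seeded at 10,000 cells/well. Treated 24 h later for 72 h, with 0.1% DMSO vehicle and 1% Triton X-100 as controls. MTT added (3 mg/mL solution) for 2 h at 37 °C, then cells lysed in isopropanol/0.1 M HCl/5% Triton X-100. Read at 570 nm minus 690 nm. Viability expressed as % of vehicle; IC50 derived where reached. At least four independent experiments.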

Escherichia coli = assay: Antibacterial activity against Escherichia coli A1235 assessed as inhibition of bacterial growth incubated for 24 to 48 hrs by microdilution broth method; format: functional, organism-based; settings: time 24-48 hrs
In short: (§2)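 Clinical isolates kept at –70 °C and subcultured twice on Mueller-Hinton agar, using the second subculture. Broth microdilution in Mueller-Hinton broth at pH 7.4 with two-fold serial compound dilutions and DMSO ≤1% final. Inoculum was 10 μL of a 1.5 × 10⁸ CFU/mL suspension. Incubated at 36 °C ± 1 °C and read at 24 h and 48 h. MIC taken as 95% growth inhibition.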

Pseudomonas aeruginosa = assay: Antibacterial activity against multidrug-resistant Pseudomonas aeruginosa A1245 assessed as inhibition of bacterial growth incubated for 24 to 48 hrs by microdilution broth method; format: functional, organism-based; settings: time 24-48 hrs
In short: (§3)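 Clinical isolates, stored at −70 °C, were passaged twice on Mueller-Hinton agar. Broth microdilution in Mueller-Hinton broth, pH 7.4, with twofold serial dilutions. DMSO was at most 1% final. Inoculum 1.5 × 10⁸ CFU/mL suspension. MIC is 95% growth inhibition, read after 24 and 48 h at 36 °C.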

Staphylococcus aureus [3] = assay: Antibacterial activity against Staphylococcus aureus C1947 assessed as inhibition of bacterial growth incubated for 24 to 48 hrs by microdilution broth method; format: functional, organism-based; settings: time 24-48 hrs; in short: as §2
[4] = test system: Staphylococcus epidermidis; assay: Antibacterial activity against Staphylococcus epidermidis C1936 assessed as inhibition of bacterial growth incubated for 24 to 48 hrs by microdilution broth method; format: functional, organism-based; settings: time 24-48 hrs; in short: as §2
[5] = test system: Mycobacterium tuberculosis; assay: Antitubercular activity against Mycobacterium tuberculosis CNCTC My 331/88 (H37Rv) assessed as inhibition of bacterial growth measured after 21 days of incubation by Sulas semisynthetic medium based assay; format: functional; settings: 504 h, time 21 day; in short: as §1
[6] = test system: Mycobacterium tuberculosis; assay: Antimycobacterial activity against MDR clinical isolate Mycobacterium tuberculosis 7357/1998 assessed as inhibition of mycobacterial growth measured after 14 to 21 days of incubation by Sulas semisynthetic medium based assay; format: functional; settings: time 14-21 day
In short: (§4)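 Clinical MDR/XDR M. tuberculosis isolates were tested by the Sula's semisynthetic medium micromethod. Compounds in DMSO at 1000 to 0.5 μmol/L, in twofold-type steps. Incubation at 37 °C, read at 14 and 21 days. MIC99 is the lowest concentration inhibiting >99% of growth. Drug resistance or susceptibility of each isolate is to amikacin, clofazimine, gentamicin, ofloxacin, streptomycin and the others listed.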

[7] = test system: Mycobacterium tuberculosis; assay: Antimycobacterial activity against MDR clinical isolate Mycobacterium tuberculosis 234/2005 assessed as inhibition of mycobacterial growth measured after 14 to 21 days of incubation by Sulas semisynthetic medium based assay; format: functional; settings: time 14-21 day; in short: as §4
[8] = test system: Mycobacterium tuberculosis; assay: Antimycobacterial activity against MDR clinical isolate Mycobacterium tuberculosis 9449/2007 assessed as inhibition of mycobacterial growth measured after 14 to 21 days of incubation by Sulas semisynthetic medium based assay; format: functional; settings: time 14-21 day; in short: as §4
[9] = test system: Mycobacterium tuberculosis; assay: Antimycobacterial activity against XDR clinical isolate Mycobacterium tuberculosis 9449/2007 assessed as inhibition of mycobacterial growth measured after 14 to 21 days of incubation by Sulas semisynthetic medium based assay; format: functional; settings: time 14-21 day; in short: as §4
Klebsiella pneumoniae = assay: Antibacterial activity against ESBL negative Klebsiella pneumoniae C1950 assessed as inhibition of bacterial growth incubated for 24 to 48 hrs by microdilution broth method; format: functional, organism-based; settings: time 24-48 hrs; in short: as §2
[10] = test system: Mycobacterium tuberculosis; assay: Antimycobacterial activity against XDR clinical isolate Mycobacterium tuberculosis PRAHA 1 assessed as inhibition of mycobacterial growth measured after 14 to 21 days of incubation by Sulas semisynthetic medium based assay; format: functional; settings: time 14-21 day; in short: as §4
[11] = test system: Mycobacterium tuberculosis; assay: Antimycobacterial activity against XDR clinical isolate Mycobacterium tuberculosis 7357/1998 assessed as inhibition of mycobacterial growth measured after 14 to 21 days of incubation by Sulas semisynthetic medium based assay; format: functional; settings: time 14-21 day; in short: as §4
Enterococcus faecium = assay: Antibacterial activity against vancomycin-resistant Enterococcus faecium assessed as inhibition of bacterial growth incubated for 24 to 48 hrs by microdilution broth method; format: functional, organism-based; settings: time 24-48 hrs; in short: as §3
Staphylococcus aureus [12] = assay: Antibacterial activity against methicilin-resistant Staphylococcus aureus C1923 assessed as inhibition of bacterial growth incubated for 24 to 48 hrs by microdilution broth method; format: functional, organism-based; settings: time 24-48 hrs; in short: as §3
HepG2 = assay: Cytotoxicity against human HepG2 cells incubated for 24 hrs by MTT assay; format: functional, cell-based; settings: HepG2, 24 h
In short: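 HepG2 cells in DMEM with 10% FBS, seeded at 15 × 10³ cells/well and attached overnight. Exposed for 24 h to serial dilutions prepared from DMSO stocks, final DMSO ≤1%. Then given fresh medium with 0.5 mg/mL MTT for 1 h at 37 °C. Formazan dissolved in DMSO and read at 570 nm. IC50 from 4-parameter nonlinear regression; three independent experiments in triplicate, mean ± SD.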

[13] = Aqueous solubility of compound incubated for 20 mins by UV-Visible spectrophotometric analysis; format: physicochemical; settings: buffer
In short: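 Solubility in ultrapure water containing 5% DMSO. Absorbance taken at each compound's λmax and compared with a six-point calibration made by serial dilution of a 50 μM standard, fitted by linear regression. Over-saturated solutions were sonicated at 37 °C for 10 min and centrifuged at 8000 RPM for 10 min. Supernatant absorbance was read, after dilution with 5% DMSO/water if above the calibration range.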

[14] = Intrinsic clearance in human liver microsomes at 3 uM incubated for 5 to 45 min in presence of NADPH by LC-MS analysis; format: ADME, Microsome; settings: time 5-45 min, read-out: CLH

SMILES	Selectivity Index [1]	MIC99 [2]	viability at 50 µM (H9c2)	Activity (Escherichia coli)	Activity (Pseudomonas aeruginosa)	Activity (Staphylococcus aureus [3])	Activity [4]	MIC99 [5]	MIC99 [6]	MIC99 [7]	MIC99 [8]	MIC99 [9]	Activity (Klebsiella pneumoniae)	MIC99 [10]	MIC99 [11]	Activity (Enterococcus faecium)	Activity (Staphylococcus aureus [12])	pIC50 (HepG2)	solubility at 20 min [13]	microsomal CLint at 3 µM [14]
COc1nc(N2CCOCC2)nc2ncn(Cc3ccc4ccccc4c3)c12	32	2 µM (≈ 0.751 µg/mL)	92.6%	inactive	inactive	inactive	inactive	4 µM (≈ 1.5 µg/mL)	16 µM (≈ 6.01 µg/mL)	16 µM (≈ 6.01 µg/mL)	8 µM (≈ 3 µg/mL)	16 µM (≈ 6.01 µg/mL)	inactive	16 µM (≈ 6.01 µg/mL)	16 µM (≈ 6.01 µg/mL)	inactive	inactive	4.19		
c1ccc2cc(Cn3cnc4nc(N5CCOCC5)nc(NC5CCC5)c43)ccc2c1	16.5	2 µM (≈ 0.829 µg/mL)		inactive	inactive	Active	Active	4 µM (≈ 1.66 µg/mL)	4 µM (≈ 1.66 µg/mL)	4 µM (≈ 1.66 µg/mL)	4 µM (≈ 1.66 µg/mL)	8 µM (≈ 3.32 µg/mL)	inactive	4 µM (≈ 1.66 µg/mL)	8 µM (≈ 3.32 µg/mL)	Active	Active	4.48	159 µM (≈ 65.9 µg/mL)	36.6 µL/min/mg
CCNc1nc(N2CCOCC2)nc2ncn(Cc3ccc4ccccc4c3)c12	63.88	1 µM (≈ 0.388 µg/mL)	88%	inactive	inactive	inactive	inactive	1 µM (≈ 0.388 µg/mL)			2 µM (≈ 0.777 µg/mL)	4 µM (≈ 1.55 µg/mL)	inactive			inactive	inactive	4.19	150 µM (≈ 58.4 µg/mL)	27 µL/min/mg
c1ccc(CNc2nc(N3CCOCC3)nc3ncn(Cc4ccc5ccccc5c4)c23)cc1	16.9	2 µM (≈ 0.901 µg/mL)		inactive	inactive	inactive	inactive	4 µM (≈ 1.8 µg/mL)	2 µM (≈ 0.901 µg/mL)	2 µM (≈ 0.901 µg/mL)	4 µM (≈ 1.8 µg/mL)	4 µM (≈ 1.8 µg/mL)	inactive	4 µM (≈ 1.8 µg/mL)	4 µM (≈ 1.8 µg/mL)	inactive	inactive	4.47	58.9 µM (≈ 26.5 µg/mL)	72.1 µL/min/mg
